In ChEMBL document CHEMBL1138360, “Hypoxia-selective 3-alkyl 1,2,4-benzotriazine 1,4-dioxides: the influence of hydrogen bond donors on extravascular transport and antitumor activity” (J Med Chem, 2007):

Key:
HT-29 [1] = experiment: Cytotoxicity against HT29 cells under hypoxic condition after 4 hrs; type: functional, cell-based; settings: Homo sapiens, HT-29, 4 h
How it was run: (§1)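 HT29 or SiHa cells exposed to drug for 4 h in 96-well plates under anoxia (H2/Pd anaerobic chamber). IC50 determined.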

HT-29 [2] = experiment: Ratio of IC50 for HT29 cells in aerobic condition to IC50 for HT29 cells in hypoxic condition after 4 hrs; type: functional, Homo sapiens
How it was run: (§2)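 Aerobic and anoxic (H2/Pd chamber) IC50s measured in the same experiment after 4 h exposure, HT29 or SiHa cells. Ratio computed as aerobic IC50/anoxic IC50.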

SiHa [3] = experiment: Cytotoxicity against SiHa cells under hypoxic condition after 4 hrs; type: functional, cell-based; settings: Homo sapiens; how it was run: as §1
SiHa [4] = experiment: Ratio of IC50 for SiHa cells in aerobic condition to IC50 for SiHa cells in hypoxic condition after 4 hrs; type: functional, Homo sapiens; how it was run: as §2
HT-29 [5] = experiment: Drug penetration in anoxic HT29 cells assessed as penetration half distance; type: ADME, cell-based; settings: human
HT-29 [6] = experiment: Cell viability in anoxic HT29 cells assessed as drug level providing 10% surviving fraction by clonogenic assay; type: cell-based; settings: human
HT-29 [7] = experiment: Diffusion coefficient, D in aerobic HT29 multicellular layers; type: ADME, cell-based; settings: human
How it was run: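 Drug flux measured through HT29 multicellular layers on Teflon support membranes under 95% O2 at 37 °C, 50 µM initial donor concentration. Donor and receiver levels fitted with a diffusion model. Layer thickness estimated from flux of internal standard urea.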

[8] = Solubility in culture medium in presence of 5% fetal calf serum; type: physicochemical; settings: culture medium with 5% fetal calf serum
How it was run: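 Solubility determined at 22 °C in culture medium containing 5% fetal calf serum.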

Row | SMILES | IC50 (HT-29 [1]) [µM] | Ratio IC50 (HT-29 [2]) | IC50 (SiHa [3]) [µM] | Ratio IC50 (SiHa [4]) | Penetration half distance (HT-29 [5]) [µm] | Activity (HT-29 [6]) [µM·h] | D (HT-29 [7]) | solubility [8] [mM]
1 | CCc1n[n+]([O-])c2cc(OCCN(C)C)ccc2[n+]1[O-] | 0.7 | 105 | 0.5 | 128 | 34 | 1.8 | – | –
2 | CCc1n[n+]([O-])c2ccc(OCCO)cc2[n+]1[O-] | 14.4 | 54 | 7.9 | 203 | 34 | 97.3 | – | –
3 | CCc1n[n+]([O-])c2ccc(OCCCO)cc2[n+]1[O-] | 17 | 54 | 8.6 | 105 | 34 | 108.9 | – | –
4 | CCc1n[n+]([O-])c2cc(OCCOC)ccc2[n+]1[O-] | 4.7 | 69 | 1.8 | 116 | 34 | 40.7 | – | –
5 | Cc1n[n+]([O-])c2ccccc2[n+]1[O-] | 4.1 | 67 | 3 | 57 | 34 | 25.3 | 19.15 10^-7cm2/sec | –
6 | [O-][n+]1nc(CCO)[n+]([O-])c2ccccc21 | 3.7 | 153 | 1.7 | 526 | 34 | 18.1 | 4.41 10^-7cm2/sec | –
7 | COCCCc1n[n+]([O-])c2ccccc2[n+]1[O-] | 6.9 | 86 | 2.4 | 272 | 34 | 26.7 | 21.3 10^-7cm2/sec | –
8 | [O-][n+]1nc(-c2ccccc2)[n+]([O-])c2ccccc21 | 4.4 | 2 | 2.2 | 1 | 34 | – | – | –
9 | [O-][n+]1nc(CCN2CCOCC2)[n+]([O-])c2ccccc21 | 3.8 | 107 | 2.2 | 225 | 34 | 10 | – | –
10 | [O-][n+]1nc(CCCN2CCOCC2)[n+]([O-])c2ccccc21 | 2.2 | 91 | 1 | 132 | 34 | 3.2 | 7.47 10^-7cm2/sec | –
11 | CN(C)CCCc1n[n+]([O-])c2ccccc2[n+]1[O-] | 0.39 | 71 | 0.2 | 58 | 34 | 2.1 | – | –
12 | CCc1n[n+]([O-])c2ccc(C)cc2[n+]1[O-] | 11.4 | 63 | 3.6 | 214 | 34 | 52.4 | – | –
13 | COCCc1n[n+]([O-])c2ccc(C)cc2[n+]1[O-] | 6.6 | 63 | 1.9 | 150 | 34 | 57.9 | 17.34 10^-7cm2/sec | –
14 | [O-][n+]1nc(CCCN2CCCCC2)[n+]([O-])c2ccccc21 | 1 | 36 | 0.6 | 55 | 34 | 1.5 | 6.5 10^-7cm2/sec | –
15 | Cc1ccc2c(c1)[n+]([O-])c(CCO)n[n+]2[O-] | 4.3 | 82 | 1.2 | 208 | 34 | 22.2 | – | –
16 | CCc1n[n+]([O-])c2ccc(OCCOC)cc2[n+]1[O-] | 17.9 | 120 | 14.2 | 70 | 34 | 213.2 | – | –
17 | [O-][n+]1nc(CCCO)[n+]([O-])c2ccccc21 | 3.7 | 110 | 3.1 | 85 | 34 | 30.2 | 4.94 10^-7cm2/sec | –
18 | COc1n[n+]([O-])c2ccccc2[n+]1[O-] | 3.1 | 1 | 1.1 | 4 | 34 | – | – | –
19 | CCc1n[n+]([O-])c2cc(OCCCO)ccc2[n+]1[O-] | 6.9 | 146 | 2.7 | 161 | 34 | 31.6 | – | –
20 | CCc1n[n+]([O-])c2ccc(OC)cc2[n+]1[O-].Cl | – | – | – | – | – | – | – | 3
21 | Cl.[O-][n+]1nc(CCCN2CCOCC2)[n+]([O-])c2ccccc21 | – | – | – | – | – | – | – | > 46
22 | Cc1ccc2c(c1)[n+]([O-])c(CCO)n[n+]2[O-].Cl | – | – | – | – | – | – | – | 7
23 | CCc1n[n+]([O-])c2cc(OCCN(C)C)ccc2[n+]1[O-].Cl | – | – | – | – | – | – | – | > 51

Row | SMILES | IC50 (HT-29 [1]) [µM] | Ratio IC50 (HT-29 [2]) | IC50 (SiHa [3]) [µM] | Ratio IC50 (SiHa [4]) | Penetration half distance (HT-29 [5]) [µm] | Activity (HT-29 [6]) [µM·h] | D (HT-29 [7]) | solubility [8] [mM]
24 | CCc1n[n+]([O-])c2ccc(OCCCO)cc2[n+]1[O-].Cl | – | – | – | – | – | – | – | 10
25 | CCc1n[n+]([O-])c2ccc(OCCN(C)C)cc2[n+]1[O-].Cl | – | – | – | – | – | – | – | > 49
26 | CCc1n[n+]([O-])c2ccccc2[n+]1[O-].Cl | – | – | – | – | – | – | – | 15
27 | COCCc1n[n+]([O-])c2ccccc2[n+]1[O-].Cl | – | – | – | – | – | – | – | > 21
28 | CCc1n[n+]([O-])c2ccc(OCCN3CCCCC3)cc2[n+]1[O-].Cl | – | – | – | – | – | – | – | > 48
29 | CCc1n[n+]([O-])c2cc(OCCOC)ccc2[n+]1[O-].Cl | – | – | – | – | – | – | – | 2
30 | Cl.[O-][n+]1nc(CCCO)[n+]([O-])c2ccccc21 | – | – | – | – | – | – | – | 50
31 | CCc1n[n+]([O-])c2cc(OCCCO)ccc2[n+]1[O-].Cl | – | – | – | – | – | – | – | 17
32 | CCc1n[n+]([O-])c2cc(OCCCN3CCOCC3)ccc2[n+]1[O-].Cl | – | – | – | – | – | – | – | > 48
33 | Cl.[O-][n+]1nc(-c2ccccc2)[n+]([O-])c2ccccc21 | – | – | – | – | – | – | – | 0.3
34 | COc1n[n+]([O-])c2ccccc2[n+]1[O-].Cl | – | – | – | – | – | – | – | 23
35 | Cl.[O-][n+]1nc(CCN2CCOCC2)[n+]([O-])c2ccccc21 | – | – | – | – | – | – | – | 42
36 | CCc1n[n+]([O-])c2ccc(OCCO)cc2[n+]1[O-].Cl | – | – | – | – | – | – | – | 21
37 | CCc1n[n+]([O-])c2ccc(OCCOC)cc2[n+]1[O-].Cl | – | – | – | – | – | – | – | 3
38 | CCc1n[n+]([O-])c2ccc(OCCCN3CCOCC3)cc2[n+]1[O-].Cl | – | – | – | – | – | – | – | > 47
39 | COCCc1n[n+]([O-])c2ccc(C)cc2[n+]1[O-].Cl | – | – | – | – | – | – | – | 3
40 | COCCCc1n[n+]([O-])c2ccccc2[n+]1[O-].Cl | – | – | – | – | – | – | – | 21
41 | Cc1n[n+]([O-])c2ccccc2[n+]1[O-].Cl | – | – | – | – | – | – | – | 28
42 | Cl.[O-][n+]1nc(CCO)[n+]([O-])c2ccccc21 | – | – | – | – | – | – | – | 34
43 | CN(C)CCCc1n[n+]([O-])c2ccccc2[n+]1[O-].Cl | – | – | – | – | – | – | – | 51
44 | CCc1n[n+]([O-])c2ccc(C)cc2[n+]1[O-].Cl | – | – | – | – | – | – | – | 4
45 | Cl.[O-][n+]1nc(CCCN2CCCCC2)[n+]([O-])c2ccccc21 | – | – | – | – | – | – | – | 43
